Screens (PubChem)
In the library only some 2.9% were active in any assay of this set; here they are far more common.
Statin myotox sup = protects C2C12 myotubes from simvastatin toxicity; AID 602340; rescue of ATP level, % at 7.49 µM; ATP luminescence, 48 h; scaled: DMSO 0, geranylgeraniol control 100; 330,000 tested, 0.78% active;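 active = mean ATP rescue above about 67%, or every replicate alone reaching that limit, limit read from the data, passing the limit was not always enough; inconclusive = no clear call, values can overlap the other calls; inactive = mean under the limit and some replicate under it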;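 note: myotubes were challenged with 10 µM simvastatin during compound exposure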
PGC1a acetyl inh = PGC1a acetylation modulation, inhibitor mode. inhibition, % at 15.6 µM. AID 651687. 350,000 tested, 0.17% active. U2OS PGC1a acetylation, AlphaScreen anti-acetyl-lysine; with virally co-expressed GCN5 acetyltransferase;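 active = every replicate shows inhibition of at least 40%; inconclusive = mean inhibition at least 40% but some replicate below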
SIRT5 inh = sirtuin-5 (human) deacylase inhibition; Purified SirT5, succinyl-peptide AMC, trypsin-coupled fluorescence; inhibition, % at 15 µM; 330,000 tested, 1.1% active; in the data active = inhibition above about 15%; inconclusive = no clear call, values can overlap the other calls
Target sequence (Q9NXA8 whole entry, looked up): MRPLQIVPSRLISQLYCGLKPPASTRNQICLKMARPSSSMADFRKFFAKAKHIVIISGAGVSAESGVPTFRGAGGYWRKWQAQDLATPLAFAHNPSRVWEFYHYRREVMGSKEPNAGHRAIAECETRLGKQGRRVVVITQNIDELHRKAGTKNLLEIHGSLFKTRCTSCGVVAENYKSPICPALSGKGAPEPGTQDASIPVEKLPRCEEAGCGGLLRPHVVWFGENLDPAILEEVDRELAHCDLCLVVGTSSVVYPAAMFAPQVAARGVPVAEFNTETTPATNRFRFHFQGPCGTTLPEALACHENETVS
S100A4 MyoIIA = blocks human S100A4 binding to myosin IIA peptide; P26447; S100A4/TAMRA-MyoIIA peptide fluorescence polarization; inhibition, % at 10.7 µM; 360,000 tested, 0.14% active; AID 652163;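 active = mean inhibition of at least 70% across replicates, with every replicate also reaching that level; inconclusive = mean inhibition reaches 70% but some replicates fall short; inactive = mean inhibition below 70%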
Target sequence (P26447 whole entry, looked up): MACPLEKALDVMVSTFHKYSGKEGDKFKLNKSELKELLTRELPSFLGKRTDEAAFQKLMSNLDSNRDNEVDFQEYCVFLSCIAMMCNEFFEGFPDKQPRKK
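Compound dosing: one dose per compound; test system: human S100A4 monomer with TAMRA-labelled myosin IIA peptide; probe or stimulus: TAMRA-labelled myosin IIA heavy-chain peptide probe, 5 nM; medium: HEPES buffer with Ca2+, pH 7.2; schedule: 5 min incubation before reading; benchmarks: neutral control DMSO, positive control TFP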
DENV2 CPE = inhibitors of DENV2 cytopathic effect. CPE inhibition, % at 9.99 µM. 350,000 tested, 1.7% active. DENV2-infected cells, cytopathic effect rescue, plate reader. AID 651640; in the data active = CPE inhibition above about 20%, passing the limit was not always enough; inconclusive = no clear call, values can overlap the other calls; tested in BHK-21 cells
Of the large screens only hits and unclear results are named; the others gave an inactive call.

COC(=O)CN(c1cc(Cl)ccc1OC)S(=O)(=O)c1ccc(OC)c(OC)c1	DENV2 CPE 61 (no result: Statin myotox sup)
CO[C@@H]1CN(C)C(=O)c2cc(NC(=O)CC(F)(F)F)ccc2OC[C@@H](C)N(C(C)=O)C[C@@H]1C	none (no result: Statin myotox sup)
O=C(NCC(F)(F)F)[C@H]1[C@H](CO)[C@H]2Cn3c(cccc3=O)[C@@H]1N2CCC(F)(F)F	none (no result: Statin myotox sup)
C[C@H](CO)N1C[C@H](C)[C@H](CN(C)S(C)(=O)=O)Oc2ccc(NC(=O)CCCN(C)C)cc2CC1=O	none (no result: Statin myotox sup, SIRT5 inh)
Cc1cc(C)cc(NC(=O)c2ccc([N+](=O)[O-])o2)c1	none (no result: Statin myotox sup)
C[C@@H]1CN([C@@H](C)CO)C(=O)Cc2cc(NC(=O)NC3CCCCC3)ccc2O[C@H]1CN(C)S(=O)(=O)c1cn(C)cn1	none
Cc1onc(-c2ccc3c(c2)OCO3)c1-c1ccc2[nH]ccc2c1	none
Cc1ccc(S(=O)(=O)Nc2ccc3c(c2)CC(=O)N([C@@H](C)CO)C[C@@H](C)[C@@H](CN(C)Cc2ccc(Oc4ccccc4)cc2)O3)cc1	SIRT5 inh 18
CCCC#Cc1ccc2c(c1)O[C@@H](CN(C)Cc1ccncc1)[C@@H](C)CN([C@@H](C)CO)S2(=O)=O	none
CC(=O)C[C@@H](O)CC(=O)[C@@H]1OC(=O)CCCCC/C=C/Cc2ccccc21	Statin myotox sup 92, SIRT5 inh 24
Cc1oc(C(C)(C)C)cc1C(=O)Nc1ccc2c(c1)OCCO2	Statin myotox sup 95 (no result: SIRT5 inh, S100A4 MyoIIA, DENV2 CPE)
Nn1c(C2CCC2)nc2cc(Cl)ccc2c1=O	SIRT5 inh 18
COc1cccc(S(=O)(=O)N(C)C[C@H]2Oc3ncc(C#CCN(C)C)cc3C(=O)N([C@@H](C)CO)C[C@H]2C)c1	none
CN1CCN(CC(O)COC(c2ccccc2)c2ccccc2)CC1 (stereo unspecified)	none (no result: Statin myotox sup)
CCCC(=O)Nc1ccc2c(c1)OC[C@H](C)N(CC1CCOCC1)C[C@@H](C)[C@@H](OC)CN(C)C2=O	none
C[C@H]1CN([C@@H](C)CO)C(=O)c2cccc(NC(=O)C3CC3)c2O[C@H]1CN(C)CC1CCCCC1	none
COC(=O)C[C@@H]1C[C@@H]2c3cc(NS(=O)(=O)c4ccccc4)ccc3O[C@@H]2[C@H](CO)O1	none (no result: SIRT5 inh, S100A4 MyoIIA)
S=c1nccc(-c2cccs2)[nH]1	SIRT5 inh 15
CNC(=O)C[C@H]1CC[C@H]2[C@@H](COc3ccc(NC(=O)CC(F)(F)F)cc3C(=O)N2C)O1	none (no result: SIRT5 inh, S100A4 MyoIIA)
O=C(NCc1nc2ccccc2[nH]1)C1=C[C@@H](c2coc3ccccc3c2=O)C[C@@H](OCCCCO)O1	DENV2 CPE 82 (no result: Statin myotox sup)
COCCNC(=O)/C(C#N)=C/c1cc(C)n(C2CCCCC2)c1C	SIRT5 inh 16, DENV2 CPE inconclusive (no result: Statin myotox sup, PGC1a acetyl inh)
CCN(C[C@@H]1N[C@@H](CO)[C@@H]1c1ccc(-c2ccc(F)cc2)cc1)C(=O)COC	none
O=C(C[C@H]1CC[C@@H]2[C@H](COC[C@@H](O)CN2C(=O)c2ccccc2F)O1)NCc1ccc(F)cc1	DENV2 CPE 37.8
C[C@@H]1CN([C@H](C)CO)C(=O)c2c(c3ccccc3n2C)-c2ccccc2CO[C@@H]1CN(C)S(=O)(=O)c1ccc(Cl)cc1	SIRT5 inh 19
CCOC(=O)CNC(=O)N1CCc2ccc(NC(=O)c3ccccc3OC)cc2C1	none
C[C@@H]1CN([C@@H](C)CO)S(=O)(=O)c2ccc(C#Cc3cccnc3)cc2O[C@H]1CN(C)C	none
CCOC(=O)C1=C(C)NC(=O)NC1c1ccc(N(C)C)cc1 (stereo unspecified)	DENV2 CPE 69.8
O=C(OCc1nc2ccccc2s1)c1cnccn1	Statin myotox sup 132 (no result: SIRT5 inh, S100A4 MyoIIA, DENV2 CPE)
C[C@@H]1CN([C@H](C)CO)S(=O)(=O)c2ccc(-c3ccc(F)cc3)cc2O[C@@H]1CN(C)C(=O)Nc1ccc(F)cc1	none (no result: SIRT5 inh, S100A4 MyoIIA, DENV2 CPE)
Cc1noc(C)c1NC(=O)Nc1ccc2c(c1)CC(=O)N([C@@H](C)CO)C[C@H](C)[C@@H](CN(C)Cc1ccc(C(F)(F)F)cc1)O2	none (no result: SIRT5 inh, S100A4 MyoIIA, DENV2 CPE)
Cn1c(=O)[nH]c(=O)c2c1nc(CN1CCN(c3cccc(Cl)c3)CC1)n2CCc1ccccc1	Statin myotox sup 92.4 (no result: DENV2 CPE)
O=C(c1cccnc1)N1C[C@H]2[C@@H](c3ccccc31)[C@@H](CO)N2C(=O)Nc1ccc(F)cc1	none
Cc1ccc(-c2n[nH]c(=S)n2/N=C/c2cccs2)cc1	SIRT5 inh 28.9
CCCN(C)C[C@@H]1OCCCC[C@H](C)Oc2ccc(NS(C)(=O)=O)cc2C(=O)N([C@@H](C)CO)C[C@H]1C	none
C[C@H](NC(=O)C[C@@H]1CC[C@@H]2[C@H](COC[C@H](O)CN2C(=O)Nc2cccc(Cl)c2)O1)c1ccccc1	none (no result: SIRT5 inh, S100A4 MyoIIA)
Cc1ccc2nc(SC(C)C(=O)N3CC(C)OC(C)C3)[nH]c2c1 (stereo unspecified)	SIRT5 inh 22.4 (no result: Statin myotox sup, PGC1a acetyl inh)
C[C@H](CO)N1C[C@H](C)[C@@H](CN(C)C(=O)Cc2ccccc2)OCc2ccccc2-c2ccccc2C1=O	none
O=C(Cc1ccccn1)N1CC(=O)N2[C@H](CO)[C@H](c3ccc(C#CC4CC4)cc3)[C@@H]2C1	DENV2 CPE 40 (no result: Statin myotox sup)
C/C=C/c1ccc([C@H]2[C@@H](CO)N(CC3CC3)[C@@H]2CNC(=O)NC(C)C)cc1	DENV2 CPE 24.3 (no result: Statin myotox sup, PGC1a acetyl inh)
COc1cccc2c1C(=O)c1c(O)c3c(c(O)c1C2=O)C[C@](O)(C(C)=O)C[C@H]3O[C@@H]1C[C@@H](N)[C@@H](O)[C@@H](C)O1	S100A4 MyoIIA active (no result: PGC1a acetyl inh)
CCCNC(=O)N1CC2(CN(Cc3ccncc3)C2)c2c(n(C)c3cc(OC)ccc23)[C@@H]1CO	none (no result: Statin myotox sup)
CCCNC(=O)N1[C@@H]2Cn3c(cccc3=O)[C@H]1[C@@H](C(=O)N1CCC(Cc3ccccc3)CC1)[C@@H]2CO	SIRT5 inh 21 (no result: PGC1a acetyl inh)
CCCC#Cc1cnc2c(c1)C(=O)N([C@@H](C)CO)C[C@@H](C)[C@@H](CN(C)S(=O)(=O)c1cn(C)cn1)O2	S100A4 MyoIIA inconclusive
COc1ccc(CN(C)C[C@@H]2Oc3c(NC(=O)Nc4ccc(OC)cc4)cccc3C(=O)N([C@@H](C)CO)C[C@@H]2C)cc1	none
C[C@H](O)C#Cc1ccc2c(c1)O[C@H](CN(C)Cc1ccccc1)[C@@H](C)CN([C@H](C)CO)S2(=O)=O	none
O=C1CC(c2ccc(O)cc2)Oc2cc(O)cc(O)c21 (stereo unspecified)	none
CC[C@H]1C/C=C\Cc2ccccc2[C@@H](C(=O)C[C@@H](O)CC(C)=O)OC1=O	SIRT5 inh 18
C[C@@H]1CN([C@H](C)CO)C(=O)Cc2cc(NC(=O)C3CC3)ccc2O[C@@H]1CN(C)C(=O)Nc1ccccc1	none
CO[C@H]1CN(C)C(=O)c2cc(NC(=O)Nc3ccccc3Cl)ccc2OC[C@@H](C)NC[C@@H]1C	DENV2 CPE 31
O=C(c1ccc2c(c1)OCO2)N1CC(=O)N2[C@H](C1)[C@@H](c1ccc(C#CCC3CCCC3)cc1)[C@@H]2CO	SIRT5 inh 17.8 (no result: Statin myotox sup)
